Test results reported in ChEMBL document CHEMBL1143719, “Design, synthesis, and anticonvulsant activity of some sulfamides” (Bioorg Med Chem, 2007).
Activity calls are given as the source filed them. The rule behind the calls is not given here.

What was measured:
Mus musculus [1] = experiment: Anticonvulsant activity in Albino mouse at 100 mg/kg, ip after 4 hrs by MES assay; assay type: functional, organism-based; design: dose 100 mg/kg
Method in brief: (§1)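 Mice given compound ip at 30, 100 and 300 mg/kg in 30% polyethylene glycol 400 and 10% water, 0.01 mL/g body weight. Three animals per dose. Maximal electroshock (MES) or pentylenetetrazol (PTZ) seizure tests were run 0.5 and 4 h after dosing, and animals protected were counted.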

Mus musculus [2] = experiment: Neurotoxicity in intraperitoneally dosed Albino mouse at 362 umol/kg by RotoRod test; assay type: toxicity, organism-based; conditions: in vivo, ip
Method in brief: (§2)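 Median neurotoxic dose in albino mice given compound ip in 30% PEG 400 and 10% water, at the time of peak effect. Six animals per dose were tested on RotoRod and the percentage showing minimal neurotoxicity was recorded. Where TD50 could not be completed, the highest dose tested is reported.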

Mus musculus [3] = experiment: Anticonvulsant activity in Albino mouse at 30 mg/kg, ip after 0.5 hrs by PTZ assay; assay type: functional, organism-based; design: dose 30 mg/kg; method in brief: as §1
Mus musculus [4] = experiment: Anticonvulsant activity in intraperitoneally dosed Albino mouse at 362 umol/kg by PTZ assay; assay type: functional, organism-based
Method in brief: (§3)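 Phase II PTZ test in albino mice dosed ip (30% PEG 400 and 10% water), at the predetermined time of peak effect, in groups of six animals.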

[5] = (§4) Neurotoxicity in intraperitoneally dosed Albino mouse by RotoRod test; assay type: toxicity, organism-based; conditions: Albino, in vivo, ip; method in brief: as §2
Mus musculus [6] = experiment: as §4; assay type: toxicity, organism-based; conditions: in vivo, ip; method in brief: as §2
Mus musculus [7] = experiment: Anticonvulsant activity in Albino mouse at 100 mg/kg, ip after 0.5 hrs by MES assay; assay type: functional, organism-based; design: dose 100 mg/kg; method in brief: as §1
Mus musculus [8] = experiment: Anticonvulsant activity assessed as time of peak effect in intraperitoneally dosed Albino mouse by MES assay; assay type: functional
Method in brief: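 Phase II quantification in albino mice (ip; 30% PEG 400 and 10% water vehicle). Time of peak effect was determined first. Groups of six mice then received different doses at that time. MES ED50 is the dose protecting 50% of animals, in µmol/kg.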

Mus musculus [9] = experiment: Anticonvulsant activity in Albino mouse at 100 mg/kg, ip after 0.5 hrs by PTZ assay; assay type: functional, organism-based; design: dose 100 mg/kg; method in brief: as §1
Mus musculus [10] = experiment: Anticonvulsant activity in Albino mouse at 30 mg/kg, ip after 4 hrs by PTZ assay; assay type: functional, organism-based; design: dose 30 mg/kg; method in brief: as §1
Mus musculus [11] = experiment: Anticonvulsant activity in Albino mouse at 100 mg/kg, ip after 4 hrs by PTZ assay; assay type: functional, organism-based; design: dose 100 mg/kg; method in brief: as §1
Mus musculus [12] = experiment: Neurotoxicity in Albino mouse at 100 mg/kg, ip after 0.5 hrs by RotoRod test; assay type: toxicity, organism-based; design: dose 100 mg/kg, route intraperitoneal; conditions: in vivo
Method in brief: (§5)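 RotoRod neurotoxicity screen in mice dosed ip at 30, 100 and 300 mg/kg, in vehicle of 30% PEG 400 and 10% water (0.01 mL/g). Three animals per dose, tested 0.5 and 4 h after administration. Affected animals were scored per group.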

Mus musculus [13] = experiment: Neurotoxicity in Albino mouse at 100 mg/kg, ip after 4 hrs by RotoRod test; assay type: toxicity, organism-based; design: dose 100 mg/kg, route intraperitoneal; conditions: in vivo; method in brief: as §5
Mus musculus [14] = species on record: Mus musculus; experiment: Protective index, ratio of TD50 against Albino mouse to ED50 for Albino mouse; assay type: functional
Mus musculus [15] = experiment: Neurotoxicity in Albino mouse at 30 mg/kg, ip after 0.5 hrs by RotoRod test; assay type: toxicity, organism-based; design: dose 30 mg/kg, route intraperitoneal; conditions: in vivo; method in brief: as §5
Mus musculus [16] = experiment: Anticonvulsant activity in Albino mouse at 30 mg/kg, ip after 4 hrs by MES assay; assay type: functional, organism-based; design: dose 30 mg/kg; method in brief: as §1
Mus musculus [17] = experiment: Neurotoxicity in Albino mouse at 30 mg/kg, ip after 4 hrs by RotoRod test; assay type: toxicity, organism-based; design: dose 30 mg/kg, route intraperitoneal; conditions: in vivo; method in brief: as §5
Mus musculus [18] = experiment: Neurotoxicity in intraperitoneally dosed Albino mouse at 481 umol/kg by RotoRod test; assay type: toxicity, organism-based; conditions: in vivo, ip; method in brief: as §2
Mus musculus [19] = experiment: Anticonvulsant activity in intraperitoneally dosed Albino mouse at 481 umol/kg by PTZ assay; assay type: functional, organism-based; method in brief: as §3
Mus musculus [20] = experiment: Neurotoxic time of peak effect in intraperitoneally dosed Albino mouse by RotoRod test; assay type: ADME, organism-based; conditions: in vivo, ip; method in brief: as §2
Mus musculus [21] = experiment: Anticonvulsant activity in Albino mouse at 300 mg/kg, ip after 4 hrs by MES assay; assay type: functional, organism-based; design: dose 300 mg/kg; method in brief: as §1
Mus musculus [22] = experiment: Anticonvulsant activity in intraperitoneally dosed Albino mouse at 1613 umol/kg by PTZ assay; assay type: functional, organism-based; method in brief: as §3
Mus musculus [23] = experiment: Neurotoxicity in Albino mouse at 300 mg/kg, ip after 0.5 hrs by RotoRod test; assay type: toxicity, organism-based; design: dose 300 mg/kg, route intraperitoneal; conditions: in vivo; method in brief: as §5
Mus musculus [24] = experiment: Anticonvulsant activity in intraperitoneally dosed Albino mouse by MES assay; assay type: functional; conditions: ip
Mus musculus [25] = experiment: Anticonvulsant activity in Albino mouse at 300 mg/kg, ip after 4 hrs by PTZ assay; assay type: functional, organism-based; design: dose 300 mg/kg; method in brief: as §1
Mus musculus [26] = experiment: Anticonvulsant activity in Albino mouse at 300 mg/kg, ip after 0.5 hrs by PTZ assay; assay type: functional, organism-based; design: dose 300 mg/kg; method in brief: as §1
Mus musculus [27] = experiment: Anticonvulsant activity in Albino mouse at 300 mg/kg, ip after 0.5 hrs by MES assay; assay type: functional, organism-based; design: dose 300 mg/kg; method in brief: as §1
Mus musculus [28] = experiment: Neurotoxicity in Albino mouse at 300 mg/kg, ip after 4 hrs by RotoRod test; assay type: toxicity, organism-based; design: dose 300 mg/kg, route intraperitoneal; conditions: in vivo; method in brief: as §5
Mus musculus [29] = experiment: Anticonvulsant activity in intraperitoneally dosed Albino mouse at 385 umol/kg by PTZ assay; assay type: functional, organism-based; method in brief: as §3
Mus musculus [30] = experiment: Neurotoxicity in intraperitoneally dosed Albino mouse at 385 umol/kg by RotoRod test; assay type: toxicity, organism-based; conditions: in vivo, ip; method in brief: as §2

| SMILES | Activity (Mus musculus [1]) | Activity (Mus musculus [3]) | TD50 [5] [µmol/kg] | Activity (Mus musculus [6]) [%] | Activity (Mus musculus [7]) | Activity (Mus musculus [8]) [h] | Activity (Mus musculus [9]) | Activity (Mus musculus [10]) | Activity (Mus musculus [11]) | Activity (Mus musculus [12]) | Activity (Mus musculus [13]) | PI (Mus musculus [14]) | Activity (Mus musculus [15]) | Activity (Mus musculus [16]) | Activity (Mus musculus [17]) | also measured |
| --- | --- | --- | --- | --- | --- | --- | --- | --- | --- | --- | --- | --- | --- | --- | --- | --- |
| O=S(=O)(NCc1ccccc1)NCc1ccccc1 [BENZYL(BENZYLSULFAMOYL)AMINE] | inactive | inactive | > 362 | 0 | Active | 2 | inactive | inactive | inactive | Non-toxic | Non-toxic | >1.5 | Non-toxic | inactive | Non-toxic | Activity (Mus musculus [2]): 0%; Activity (Mus musculus [4]): inactive |
| CCCCNS(=O)(=O)NCCCC [BUTYL(BUTYLSULFAMOYL)AMINE] | inactive | inactive | > 481 | 0 |  | 2 | inactive | inactive | inactive | Non-toxic | Non-toxic | >1.6 | Non-toxic | inactive | Non-toxic | Activity (Mus musculus [18]): 0%; Activity (Mus musculus [19]): inactive |
| NS(=O)(=O)NCc1ccccc1 |  | inactive | 1420 |  | Active | 0.5 | inactive | inactive | inactive | Non-toxic | Non-toxic | 5.9 | Non-toxic |  | Non-toxic | Activity (Mus musculus [20]): 0.5 h; Activity (Mus musculus [21]): Active; Activity (Mus musculus [22]): inactive; Activity (Mus musculus [23]): Non-toxic; ED50 (Mus musculus [24]): 239 µmol/kg; Activity (Mus musculus [25]): inactive; Activity (Mus musculus [26]): inactive; Activity (Mus musculus [27]): Active; Activity (Mus musculus [28]): Non-toxic |
| O=S(=O)(NC1CCCCC1)NC1CCCCC1 | inactive | inactive | > 385 | 0 |  | 0.5 | inactive | inactive | inactive | Non-toxic | Non-toxic | >2.5 | Non-toxic | inactive | Non-toxic | Activity (Mus musculus [29]): inactive; Activity (Mus musculus [30]): 0% |
